# ChEMBL document CHEMBL1122166, “Beta-adrenergic blocking agents. 22. 1-Phenoxy-3-[[(substituted-amido) alkyl]amino]-2-propanols” (J Med Chem, 1982)
# Tests used:
# [1] = molecular target: T1, Adrenergic receptor beta (Homo sapiens) (UniProt P08588+P07550+P13945); test: In vivo beta adrenergic receptor blocking potency was determined by inhibition of tachycardia produced by isoproterenol (0.2 mg/kg iv) in cat preparation; format: functional, organism-based
# In short: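 Test agent infused over 30 min at three to five dose levels. Challenge was a submaximal isoproterenol dose (0.2 μg/kg iv). Mean log values were taken from two or three tests, with standard errors of the means.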
# [2] = molecular target: T1, Adrenergic receptor beta (Homo sapiens); test: In vivo beta adrenergic receptor blocking potency was determined by inhibition of depressor response produced by isoproterenol (0.2 mg/kg iv) in cat preparation; format: functional, organism-based
# In short: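 Test agent infused over 30 min at three to five dose levels against a submaximal isoproterenol challenge (0.2 μg/kg iv). The percent blockade of the isoproterenol vasodepressor response was estimated at the dose level derived from the tachycardia inhibition estimate.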
# [3] = molecular target: T1, Adrenergic receptor beta (Homo sapiens); test: In vivo beta adrenergic receptor blocking potency was determined by inhibition of tachycardia produced by isoproterenol (0.2 µg/kg iv) in cat preparation; details: Felis catus; target entry is the homologue from another species
# [4] = Felis catus; target entry is the homologue from another species; in the assay text read “0.2 µg/kg iv” for “0.2 mg/kg iv”
# [5] = Felis catus; in the assay text read “0.2 µg/kg iv” for “0.2 mg/kg iv”; target entry is the homologue from another species
Compound,"ED50 [1, 4] [mg/kg]","inhibition [2, 4] [%]","ED50 [1, 5] [mg/kg]","inhibition [2, 5] [%]",ED50 [3] [mg/kg]
C=CCOc1ccccc1OCC(O)CNC(C)CNC(=O)Cc1ccccc1 (stereo unspecified),0.019,30,–,–,–
CC(C)NC(=O)NCCNCC(O)COc1ccccc1C#N (stereo unspecified),0.168,0,–,–,–
CC(CNC(=O)Cc1ccccc1Cl)NCC(O)COc1ccccc1[N+](=O)[O-] (stereo unspecified),0.007,–,–,34,–
CNC(=O)NCCNCC(O)COc1ccccc1C#N (stereo unspecified),–,–,0.044,18,–
CCCCNC(=O)NCCNCC(O)COc1ccccc1C#N (stereo unspecified),–,–,0.304,0,–
N#Cc1ccccc1OCC(O)CNCCNC(N)=O (stereo unspecified),–,21,0.06,–,–
CC(CNC(=O)Cc1ccccc1)NCC(O)COc1ccccc1C#N (stereo unspecified),–,–,0.004,10,–
CC(C)(CNC(=O)Cc1ccccc1)NCC(O)COc1ccccc1 (stereo unspecified),–,0,0.011,–,–
O=C(NCCNCC(O)COc1ccccc1Cl)Nc1ccccc1 (stereo unspecified),0.037,–,–,4,–
CC(C)(OC(=O)NCCNCC(O)COc1ccccc1)c1ccc(Cl)cc1 (stereo unspecified),–,–,0.078,25,–
O=C(Cc1ccc(Cl)cc1)NCCNCC(O)COc1ccccc1 (stereo unspecified),–,8,0.017,–,–
O=C(COc1ccccc1)NCCNCC(O)COc1ccccc1 (stereo unspecified),–,0,0.038,–,–
O=C(Cc1ccccc1)NCCNCC(O)COc1ccccc1 (stereo unspecified),–,–,0.029,0,–
CC(CNC(=O)Cc1ccccc1)NCC(O)COc1ccccc1 (stereo unspecified),–,0,0.003,–,–
O=C(NCCNCC(O)COc1ccccc1)c1ccc(O)c(O)c1 (stereo unspecified),0.014,0,–,–,–
C=CCOc1ccccc1OCC(O)CNCCNC(=O)Nc1ccccc1 (stereo unspecified),0.037,24,–,–,–
O=C(NCCNCC(O)COc1ccccc1)c1cc(O)ccc1O (stereo unspecified),–,–,0.616,0,–
O=C(NCCNCC(O)COc1ccccc1[N+](=O)[O-])Nc1ccccc1 (stereo unspecified),–,–,0.052,14,–
N#Cc1ccccc1OCC(O)CNCCNC(=O)Nc1ccccc1[N+](=O)[O-] (stereo unspecified),–,–,0.097,11,–
CC(C)(C)C(=O)NCCNCC(O)COc1ccccc1[N+](=O)[O-] (stereo unspecified),–,25,0.011,–,–

# Other lines, results leading:
"ED50 [1, 4] [mg/kg]","inhibition [2, 4] [%]","ED50 [1, 5] [mg/kg]","inhibition [2, 5] [%]",ED50 [3] [mg/kg],Compound
–,–,0.012,0,–,NC(=O)NCCNCC(O)COc1ccccc1 (stereo unspecified)
0.024,–,–,5,–,C=CCNC(=O)NCCNCC(O)COc1ccccc1 (stereo unspecified)
0.006,5,–,–,–,CC(C)C(=O)NCCNCC(O)COc1ccccc1[N+](=O)[O-] (stereo unspecified)
–,–,0.039,0,–,CS(=O)(=O)NCCNCC(O)COc1ccccc1 (stereo unspecified)
–,–,0.005,0,–,CCCCCC(=O)NCC(C)NCC(O)COc1ccccc1 (stereo unspecified)
0.022,–,–,0,–,O=C(NCCNCC(O)COc1ccccc1)C1CC1 (stereo unspecified)
–,–,0.016,0,–,COCC(=O)NCCNCC(O)COc1ccccc1 (stereo unspecified)
–,–,0.015,7,–,CC(=O)NCCNCC(O)COc1ccccc1 (stereo unspecified)
0.022,–,–,8,–,CCCCNC(=O)NCCNCC(O)COc1ccccc1 (stereo unspecified)
–,–,0.161,0,–,O=C(NCCNCC(O)COc1ccccc1)c1ccccc1Cl (stereo unspecified)
0.003,0,–,–,–,CC(C)C(=O)NCC(C)(C)NCC(O)COc1ccccc1 (stereo unspecified)
0.02,–,–,0,–,O=C(NCCNCC(O)COc1ccccc1)C1CCCCC1 (stereo unspecified)
–,–,–,0,0.21,CC(C)C(=O)NCCCNCC(O)COc1ccccc1 (stereo unspecified)
–,–,–,34,0.217,Cc1c(N)cc(S(=O)(=O)NCCNCC(O)COc2ccccc2)cc1[N+](=O)[O-] (stereo unspecified)
–,0,0.159,–,–,CCCCCC(=O)NCCNCC(O)COc1ccccc1 (stereo unspecified)
–,37,0.005,–,–,CC(CNC(=O)C(C)C)NCC(O)COc1ccccc1 (stereo unspecified)
–,3,0.84,–,–,CCCCCCCCC(=O)NCCNCC(O)COc1ccccc1 (stereo unspecified)
0.044,16,–,–,–,CC(=O)NCCCCCCNCC(O)COc1ccccc1 (stereo unspecified)
–,6,–,–,0.282,O=C(NCCNCC(O)COc1ccccc1)NC1CCCCC1 (stereo unspecified)
0.024,0,–,–,–,CCNC(=O)NCCNCC(O)COc1ccccc1 (stereo unspecified)
0.465,–,–,0,–,CN(C)c1ccccc1C(=O)NCCNCC(O)COc1ccccc1 (stereo unspecified)
–,0,0.099,–,–,CC(C)NC(=O)NCCNCC(O)COc1ccccc1 (stereo unspecified)
–,9,0.008,–,–,CC(C)S(=O)(=O)NCCNCC(O)COc1ccccc1 (stereo unspecified)
